Results: the RNAGym collection of RNA variant scans (doi:10.1126/science.aae0568)
This sample holds only a part of the variants without activity.

B1: tRNA (parent)
chain: GUUCCGUUGGCGUAAUGGUAACGCGUCUCCCUCCUAAGGAGAAGACUGCGGGUUCGAGUCCCGUACGGAACG

Variants of: B1
Experiment: yeast fitness relative to wild type (ratio to wild type); higher = fitter; tRNA-Arg(CCU), competitive growth, 37 C, YPD
Method in brief: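 Start and end populations of a pooled competition were compared by 100-nucleotide paired-end sequencing of gene amplicons. The Saccharomyces cerevisiae strains carried tRNA-Arg(CCU) gene variants at the native genomic locus, synthesised with a 3% per-site mutation rate at 69 sites, and competed in YPD at 37°C for 24 hours in six parallel replicates. Darwinian fitness relative to wild type was based on the change in genotype frequencies. Genotypes required ≥ 100 starting reads, and estimates < 0.5 were set to 0.5.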

Variant | yeast fitness
C4U A20C U47A A65U | ≤ 0.5
C4U A14C G51C | ≤ 0.5
C4U A21U U35C G50C | ≤ 0.5
C4G U19A G44C | 0.535
C4U A15C C30G | ≤ 0.5
C4G U32G C62U G67U | ≤ 0.5
C4G U28C C55U | ≤ 0.5
C4G U28G C30A A43C C61G | 0.571
C4U A20C C34U C55U | 0.532
C4G U26C C46U | 0.702
C4U A14G A15C G63C | ≤ 0.5
C4U A20U A40U G56C | ≤ 0.5
C4U A21G C46A A70U | 0.76
C4G U16C C31U A36G | ≤ 0.5
C4G U26C G50A | ≤ 0.5
C4U A15U A42C U47A A65G | ≤ 0.5
C4G U32G | 0.628
C4G U19A A37U A42G | 0.55
C4U A20C C24G G56A C62A | ≤ 0.5
C4G U19C C22G G50A A57C | ≤ 0.5
C4U A14U A36U | 0.545
C4G U16C C27G A40G G48A C55A A57C | ≤ 0.5
C4G U53A | 0.594
C4U A15C C29U U54C C61G G63A | ≤ 0.5

Variant | yeast fitness
C4U A15G C60G | 0.537
C4G U16C G44A G48A G50C A57U | ≤ 0.5
C4G U35A U54C C61G | 0.765
C4G U16G C30U C34A U53G U59C A70C | ≤ 0.5
C4G U28G C30A A42G A43C C61G | ≤ 0.5
C4G U19C C62U | 0.799
C4U A20G C24U | 0.624
C4G U26A C27U A42C G51A A65U | ≤ 0.5
C4U A15G G23C A37U U47C A65U | ≤ 0.5
C4G U19C G51A A65G | ≤ 0.5
C4G U16C C31U | 0.554
C4G U32G A69C | ≤ 0.5
C4U A14G A36G C60G C61A | ≤ 0.5
C4U A15C C27A C31U A43G C60A | 0.526
C4U A15U A45C | 0.611
C4U A21U U28C G52C A57C | ≤ 0.5
C4U A21G G52A G63A | ≤ 0.5
C4U A21C C27U G63A A65G | ≤ 0.5
C4G U59A U64G A65C | ≤ 0.5
C4U A15C A37G A40G G68U | ≤ 0.5
C4G U35G A70C | 0.552
C4G U32A C34G G41C C49G | ≤ 0.5
C4G U28A C33G | ≤ 0.5
C4U A15C C62G | ≤ 0.5

Variant | yeast fitness
C4G U28A C31G | ≤ 0.5
C4G U16G | 0.831
C4U A20C C27U A40C | 0.605
C4G U19A C27A G58C C61A A69U | ≤ 0.5
C4U A20C C29U | 0.715
C4U A15G C22U | 0.559
C4U A21G U47C A70G | ≤ 0.5
C4U A36C A45C | ≤ 0.5
C4U A20G A40U A70G | ≤ 0.5
C4G U16G A20C A21G C30U | ≤ 0.5
C4U A20C G51C A57G | ≤ 0.5
C4U A15C G63C | 0.556
C4U A20C C55G | ≤ 0.5
C4U A21C C22A C60U | ≤ 0.5
C4U A15C C34G A43C A65U | ≤ 0.5
C4U A15U U53A C62A | ≤ 0.5
C4U A15C C55U G63C | ≤ 0.5
C4G U35A | 0.772
C4G U35C | 0.942
C4U A20C C34G A36G | 0.606
C4U A20C A65C | 0.719
C4G U64A | 0.707
C4G U64C | 0.872
C4G U64G | 0.671

Variant | yeast fitness
C4G U19A C46U A70U | ≤ 0.5
C4U A14G C30G A36U | ≤ 0.5
C4U A15G U16C | 0.728
C4U A15C G67C | 0.54
C4U A14C | 0.749
C4G U26G G39C G48A | 0.611
C4U A14U C33G A69U | ≤ 0.5
C4G U28C | 0.77
C4U A14U C24G C30U C60G C62U | 0.663
C4U A21C A42G | ≤ 0.5
C4G U32C G63C | 0.605
C4U A21U C66A | ≤ 0.5
C4U A14G C30A | 0.812
C4G U16C U32A C46U G63C | ≤ 0.5
C4G U35C G39A C62A | 0.511
C4G U28A G39A | ≤ 0.5
C4U A20G A45U C61U C62G | 0.53
C4U A15C | 0.763
C4G U26A A43U C46G | 0.593
C4U A15G G23C A37U A65U | 0.57
C4G U28A A40C G50A | ≤ 0.5
C4G U16G C30U C34A U53G | ≤ 0.5
C4G U19A C29G G41A C46U U54C C60A | 0.737
C4U A20U C27G C30G A43G A65C G68C | 0.639

Variant | yeast fitness
C4U A20G C27A G52A | ≤ 0.5
C4G U54G C62A | 0.579
C4G U19C A43G A45C C46U | ≤ 0.5
C4U A21C G41U | 0.625
C4U A20U G50A G52A C60U C61G | ≤ 0.5
C4U A20U C29G C49G G63C | ≤ 0.5
C4G U28C A69U | 0.568
C4U A15C G17A G18A A36C C55U C66A | ≤ 0.5
C4G U47A | 0.854
C4G U47C | 0.865
C4G U16C C31U A70C | ≤ 0.5
C4G U16C C31U G51A | 0.533
C4G U19A A37U A42G A65C G67A | ≤ 0.5
C4U A15G C27U G41A | ≤ 0.5
C4U A20G A45U C61U C62G A69C | 0.602
C4U A14U C33U C49G C55A | ≤ 0.5
C4U A14C G68C | ≤ 0.5
C4G U28C G56U U59A | 0.606
C4U A21U A36G A43C C55U A65G | ≤ 0.5
C4U A14U G39A C49G | ≤ 0.5
C4U A14C C22A U54C C55G | ≤ 0.5
C4U A21C C24U G38A G63C | ≤ 0.5
C4U A15C C46A A57G C61A A70C | ≤ 0.5
C4U A15U U64C A65G | ≤ 0.5

Variant | yeast fitness
C4U A20C | 1.03
C4U A20C C22U U47A C62U | 0.753
C4U A14C U59A C60U | ≤ 0.5
C4U A14U A42G C46U | ≤ 0.5
C4U A14C C49G C55G | ≤ 0.5
C4G U16C G44A G48A G50C | 0.511
C4U A15C G51A | ≤ 0.5
C4U A15C G51C | ≤ 0.5
C4G U35A C61A | ≤ 0.5
C4U A36C C46U | ≤ 0.5
C4U A20U A40U | 0.646
C4U A15C A43U | ≤ 0.5
C4G U35G A43C U47C | ≤ 0.5
C4U A15G A65U | 0.69
C4G U16C U19C U32A C46U G63C | ≤ 0.5
C4G U35A A36U | ≤ 0.5
C4U A14U A43U G68A | ≤ 0.5
C4U A21G U32A A40C C46A C62U G67A | ≤ 0.5
C4U A14C C29U A65G | 0.765
C4G U19A C31G | ≤ 0.5
C4U A15G C22U A69U | ≤ 0.5
C4G U53A G56A | ≤ 0.5
C4U A21G G52A | ≤ 0.5
C4G U32A C34G G41C | ≤ 0.5

Variant | yeast fitness
C4U A14U C30A U54G A65C | 0.634
C4G U19C U47A C49U G68C | ≤ 0.5
C4U A21C C24U G38A | ≤ 0.5
C4U A21G C46A G67A | 0.63
C4U A20G U28C C31U G50C C55G U59C C60U G67U | ≤ 0.5
C4G U47A G68A | ≤ 0.5
C4G U16C C29G A36U C60G | ≤ 0.5
C4U A20C C49U C61A | ≤ 0.5
C4G U16G U19C A21C C49U G50A | 0.621
C4U A20C A40U C55G | 0.578
C4G U32A G38C | ≤ 0.5
C4G U19C | 0.99
C4G U53G C66A | ≤ 0.5
C4G U19C G48C A69C | 0.602
C4G U28G C30A A43C C61G A65G | ≤ 0.5
C4U A21C U59C | ≤ 0.5
C4G U54C | 0.886
C4G U54A | 0.572
C4G U54G | 0.626
C4G U26A C30U | ≤ 0.5
C4U A15C C30G A69C | ≤ 0.5
C4U A15C C30G A69U | ≤ 0.5
C4U A14G C34G G50C G56C | 0.637
